From ChEMBL document CHEMBL1133478, “Discovery of potent cyclic pseudopeptide human tachykinin NK-2 receptor antagonists” (J Med Chem, 2000)
Bridge positions count the residues as written; N and C are the ends. Square brackets hold non-standard residues; d marks the D form. Peptide text beside a SMILES is read from it. * marks the point of attachment. NH(β-GlcNAc) = CC(=O)N[C@@H]1[C@@H](O)[C@H](O)[C@@H](CO)O[C@H]1N*; Dap = NC[C@H](N)C(=O)O

Columns and labels:
Substance-K receptor = molecular target: T1, Substance-K receptor (Homo sapiens, UniProt P21452); experiment: Binding affinity towards Tachykinin receptor 2
T1 sequence (P21452 whole entry): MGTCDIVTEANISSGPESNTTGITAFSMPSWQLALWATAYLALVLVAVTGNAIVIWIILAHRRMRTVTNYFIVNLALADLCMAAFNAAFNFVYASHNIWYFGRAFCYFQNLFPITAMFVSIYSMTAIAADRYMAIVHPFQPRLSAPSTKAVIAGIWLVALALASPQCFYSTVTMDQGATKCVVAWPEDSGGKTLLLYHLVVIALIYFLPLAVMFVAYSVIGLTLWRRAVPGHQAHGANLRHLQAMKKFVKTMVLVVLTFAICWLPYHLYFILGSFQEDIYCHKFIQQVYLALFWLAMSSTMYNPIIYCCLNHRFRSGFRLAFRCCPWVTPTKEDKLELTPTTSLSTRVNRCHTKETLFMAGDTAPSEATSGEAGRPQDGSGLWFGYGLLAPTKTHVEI
Method in brief: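 Competition binding at human NK-2 receptor expressed in CHO cells, radioligand [125I]NKA. pKi computed with EBDA then LIGAND; mean of 2–6 experiments, each run in duplicate.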

[1] = tested on: Substance-K receptor (Oryctolagus cuniculus); experiment: In Vitro evaluation for the functional activity towards Tachykinin receptor 2
[2] = molecular target: Substance-P receptor (Cavia porcellus) (UniProt P30547)
Substance-P receptor (Cavia porcellus), sequence (P30547 whole entry): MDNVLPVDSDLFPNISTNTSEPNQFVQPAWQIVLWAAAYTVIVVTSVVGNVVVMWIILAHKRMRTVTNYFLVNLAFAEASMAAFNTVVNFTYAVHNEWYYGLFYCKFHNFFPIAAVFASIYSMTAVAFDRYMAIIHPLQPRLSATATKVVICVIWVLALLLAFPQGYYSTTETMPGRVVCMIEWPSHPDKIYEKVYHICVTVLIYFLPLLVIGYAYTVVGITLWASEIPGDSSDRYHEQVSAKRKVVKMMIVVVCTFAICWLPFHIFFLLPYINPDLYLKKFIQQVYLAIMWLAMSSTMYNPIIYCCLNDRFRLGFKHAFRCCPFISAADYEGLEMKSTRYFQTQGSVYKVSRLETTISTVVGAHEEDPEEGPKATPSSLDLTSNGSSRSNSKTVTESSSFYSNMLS

[3] = molecular target: T2, Neuromedin-K receptor (Cavia porcellus) (UniProt P30098)
T2 sequence (whole entry): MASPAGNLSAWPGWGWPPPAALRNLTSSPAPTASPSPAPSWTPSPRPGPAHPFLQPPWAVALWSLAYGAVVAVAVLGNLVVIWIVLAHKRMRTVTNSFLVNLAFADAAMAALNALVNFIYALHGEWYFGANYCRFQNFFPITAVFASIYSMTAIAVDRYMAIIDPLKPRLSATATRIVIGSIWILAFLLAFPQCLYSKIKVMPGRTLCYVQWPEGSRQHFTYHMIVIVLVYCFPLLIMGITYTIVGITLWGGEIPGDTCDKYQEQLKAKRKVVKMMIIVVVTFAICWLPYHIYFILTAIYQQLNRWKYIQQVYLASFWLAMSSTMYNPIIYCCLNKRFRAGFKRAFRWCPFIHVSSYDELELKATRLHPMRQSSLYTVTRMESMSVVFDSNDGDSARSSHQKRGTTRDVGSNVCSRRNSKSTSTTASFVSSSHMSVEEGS

[4] = molecular target: T3, Substance-K receptor (Cavia porcellus) (UniProt Q64077)
T3 sequence (whole entry): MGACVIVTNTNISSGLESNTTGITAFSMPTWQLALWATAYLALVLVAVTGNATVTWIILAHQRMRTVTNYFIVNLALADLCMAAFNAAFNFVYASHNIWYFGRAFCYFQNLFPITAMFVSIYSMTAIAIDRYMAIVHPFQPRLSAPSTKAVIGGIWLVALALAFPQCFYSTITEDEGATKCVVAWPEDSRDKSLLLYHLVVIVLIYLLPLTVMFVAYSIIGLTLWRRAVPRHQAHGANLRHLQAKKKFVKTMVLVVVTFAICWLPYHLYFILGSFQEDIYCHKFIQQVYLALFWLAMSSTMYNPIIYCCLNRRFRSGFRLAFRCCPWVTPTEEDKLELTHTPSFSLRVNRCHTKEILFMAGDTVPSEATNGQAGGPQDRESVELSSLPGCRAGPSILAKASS

`O=C1CC(Cc2ccccc2)C(=O)NCCNC(=O)[C@H](Cc2ccccc2)NC(=O)[C@H](Cc2c[nH]c3ccccc23)N1` (mixture of isomers) was tested, and the Ki (Substance-K receptor) was 794 nM and the pKb [1] was 6.1.

With `O=C1CCC(=O)N[C@@H](Cc2c[nH]c3ccccc23)C(=O)N[C@@H](Cc2ccccc2)C(=O)N[C@H](CC2CCCCC2)CN1` the Ki (Substance-K receptor) was 316 nM and the pKb [1] was 6.5.

`COc1ccc(CC2CNC(=O)CCC(=O)N[C@@H](Cc3c[nH]c4ccccc34)C(=O)N[C@@H](Cc3ccccc3)C(=O)N2)cc1` (some centres not stated) was tested, and the Ki (Substance-K receptor) was 10 nM and the pKb [1] was 7.1.

`O=C1CCC(=O)N[C@@H](Cc2c[nH]c3ccccc23)C(=O)N[C@@H](Cc2ccccc2)C(=O)N[C@H](CCc2ccccc2)CN1` gave a Ki (Substance-K receptor) of 10 nM and a pKb [1] of 6.5.

Work on `CSCC[C@@H]1NC(=O)[C@H](CC(C)C)NC(=O)[C@@H]2CNC(=O)C[C@H](NC1=O)C(=O)N[C@@H](Cc1c[nH]c3ccccc13)C(=O)N[C@@H](Cc1ccccc1)C(=O)N2` (cyclo(DWF[Dap]LM); lactam 1-4) yielded a Ki (Substance-K receptor) of 0.631 nM and a pKb [1] of 8.1.

`O=C1CCC(=O)NC(Cc2c[nH]c3ccccc23)C(=O)N[C@@H](Cc2ccccc2)C(=O)N[C@H](Cc2ccccc2)CN1` (single isomer, unassigned) showed a Ki (Substance-K receptor) of 2 nM, a pKB [2] of 5.7 and a pKB [3] of 6.1. The pKB [4] was 7.8.

`O=C1CCC(=O)N[C@@H](Cc2c[nH]c3ccccc23)C(=O)N[C@@H](Cc2ccccc2)C(=O)NC[C@H](Cc2ccccc2)N1` showed a Ki (Substance-K receptor) of 1260 nM and a pKb [1] of 5.5.

`O=C1CCC(=O)N[C@@H](Cc2c[nH]c3ccccc23)C(=O)N[C@@H](Cc2ccccc2)C(=O)NCCN1` was tested, and the Ki (Substance-K receptor) was 1260 nM and the pKb [1] was 6.3.

In the case of `O=C1CCC(=O)N[C@@H](Cc2c[nH]c3ccccc23)C(=O)N[C@@H](Cc2ccccc2)C(=O)N[C@H](Cc2ccc(C(F)(F)F)cc2)CN1`, the Ki (Substance-K receptor) is reported as 20 nM and the pKb [1] is reported as 7.1.

Molecule `O=C1CCC(=O)N[C@@H](Cc2c[nH]c3ccccc23)C(=O)N[C@@H](Cc2ccccc2)C(=O)NC(Cc2ccccc2)CN1` (some centres not stated) has a Ki (Substance-K receptor) of 1260 nM.

`O=C1CCC(=O)N[C@H](Cc2ccccc2)CNC(=O)[C@H](Cc2ccccc2)NC(=O)C(Cc2c[nH]c3ccccc23)N1` (single isomer, unassigned) gave a Ki (Substance-K receptor) of 1260 nM and a pKb [1] of 5.4.

Molecule `O=C1CCC(=O)N[C@@H](Cc2c[nH]c3ccccc23)C(=O)N[C@@H](Cc2ccccc2)C(=O)N[C@H](Cc2ccc(F)c(F)c2)CN1` has a Ki (Substance-K receptor) of 1.58 nM and a pKb [1] of 7.8.

For `O=C1CCC(=O)N[C@@H](Cc2c[nH]c3ccccc23)C(=O)N[C@@H](Cc2ccccc2)C(=O)N[C@H](Cc2ccc(Cl)c(Cl)c2)CN1`, the Ki (Substance-K receptor) was 0.1 nM and the pKb [1] was 8.1.

Work on `O=C1CCC(=O)N[C@@H](Cc2c[nH]c3ccccc23)C(=O)N[C@@H](Cc2ccccc2)C(=O)N[C@H](Cc2ccc3ccccc3c2)CN1` yielded a Ki (Substance-K receptor) of 7.94 nM and a pKb [1] of 7.

`CC(=O)N[C@@H]1[C@@H](O)[C@H](O)[C@@H](CO)O[C@H]1NC(=O)C[C@@H]1NC(=O)[C@H](CC(C)C)NC(=O)[C@@H]2CNC(=O)C[C@H](NC1=O)C(=O)N[C@@H](Cc1c[nH]c3ccccc13)C(=O)N[C@@H](Cc1ccccc1)C(=O)N2` (cyclo(D(NH(β-GlcNAc))DWF[Dap]L); lactam 2-5) gave a Ki (Substance-K receptor) of 2.51 nM.

`O=C1CC(Cc2ccccc2)C(=O)N[C@@H](Cc2c[nH]c3ccccc23)C(=O)N[C@@H](Cc2ccccc2)C(=O)NCCN1` (mixture of isomers) was tested, and the Ki (Substance-K receptor) was 631 nM and the pKb [1] was 5.7.
